Test results: ChEMBL document CHEMBL1155468, “Syntheses and evaluation of anticonvulsant profile and teratogenicity of novel amide derivatives of branched aliphatic carboxylic acids with 4-aminobenzensulfonamide” (J Med Chem, 2010)
The source made the active and inactive calls. The rule behind the calls is not given here.

Tests used:
Mus musculus [1] = experiment: Neurotoxicity in CF1 albino mouse assessed as motor impairment at 300 mg/kg, ip after 4 hrs; type: toxicity, organism-based; set-up: dose 300 mg/kg, route intraperitoneal; settings: in vivo
Mus musculus [2] = experiment: Teratogenic effect in SWV mouse assessed as live fetuses at 282 mg/kg, ip administered on morning of day 8 of gestation; type: toxicity, organism-based; set-up: dose 282 mg/kg, route intraperitoneal; settings: in vivo
In short: (§1)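 Two-month-old nulligravid SWV females were mated overnight and checked for vaginal plugs the next morning; gestation onset was set at 10 p.m. the previous night. On gestation day 8.5, each dam received a single ip injection (0.55-2.7 mmol/kg range) or vehicle (25% aqueous Cremophor EL) at 10 μL/g body weight. Litters were scored for implants, resorptions, live and dead fetuses, and fetuses with neural tube defects.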

Mus musculus [3] = experiment: Teratogenic effect in SWV mouse assessed as resorptions at 141 mg/kg, ip administered on morning of day 8 of gestation; type: toxicity, organism-based; set-up: dose 141 mg/kg, route intraperitoneal; settings: in vivo
In short: (§2)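 SWV inbred mice: two-month-old nulligravid females mated overnight with males and checked for vaginal plugs next morning; gestation onset taken as 10 p.m. the previous night. On gestation day 8.5 each dam got one ip injection, 0.55–2.7 mmol/kg, in 25% aqueous Cremophor EL (vehicle controls dosed alike), 10 μL/g body weight. Litters and implants tallied; resorptions and live fetuses reported as counts with percentages.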

Mus musculus [4] = experiment: Anticonvulsant activity in CF1 albino mouse assessed as inhibition of maximal electroshock-induced seizures at 300 mg/kg, ip after 0.5 hrs; type: functional, organism-based; set-up: dose 300 mg/kg
In short: (§3)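 Test compounds suspended in 0.5% methylcellulose and given ip to adult male CF no. 1 albino mice (18-25 g) at 0.01 mL/g body weight before maximal electroshock challenge.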

Rattus norvegicus [5] = experiment: Anticonvulsant activity in Sprague-Dawley rat assessed as inhibition of maximal electroshock-induced seizures at 30 mg/kg, po after 30 mins
Rattus norvegicus [6] = experiment: Anticonvulsant activity in po dosed rat assessed as inhibition of maximal electroshock-induced seizures
Mus musculus [7] = experiment: Anticonvulsant activity in CF1 albino mouse assessed as inhibition of subcutaneous pentylenetetrazole-induced seizures at 30 mg/kg, ip after 4 hrs; type: functional, organism-based; set-up: dose 30 mg/kg
In short: (§4)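 Adult male CF no. 1 albino mice (18-25 g) dosed ip with compound suspended in 0.5% methylcellulose (0.01 mL/g). Convulsant: pentylenetetrazol dissolved in 0.9% saline as a 0.85% solution for mice, given subcutaneously.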

Mus musculus [8] = experiment: Teratogenic effect in SWV mouse assessed as live fetuses at 141 mg/kg, ip administered on morning of day 8 of gestation; type: toxicity, organism-based; set-up: dose 141 mg/kg, route intraperitoneal; settings: in vivo; in short: as §1
Mus musculus [9] = experiment: Anticonvulsant activity in CF1 albino mouse assessed as inhibition of subcutaneous pentylenetetrazole-induced seizures at 30 mg/kg, ip after 0.5 hrs; type: functional, organism-based; set-up: dose 30 mg/kg; in short: as §4
Mus musculus [10] = experiment: Teratogenic effect in SWV mouse assessed as fetuses with neural tube deffects at 282 mg/kg, ip administered on morning of day 8 of gestation; type: toxicity, organism-based; set-up: dose 282 mg/kg, route intraperitoneal; settings: in vivo; in short: as §1
Mus musculus [11] = experiment: Neurotoxicity in CF1 albino mouse assessed as motor impairment at 30 mg/kg, ip after 0.5 hrs; type: toxicity, organism-based; set-up: dose 30 mg/kg, route intraperitoneal; settings: in vivo
Mus musculus [12] = experiment: Anticonvulsant activity in CF1 albino mouse assessed as inhibition of subcutaneous pentylenetetrazole-induced seizures at 100 mg/kg, ip after 0.5 hrs; type: functional, organism-based; set-up: dose 100 mg/kg; in short: as §4
Mus musculus [13] = experiment: Anticonvulsant activity in CF1 albino mouse assessed as inhibition of maximal electroshock-induced seizures at 30 mg/kg, ip after 0.5 hrs; type: functional, organism-based; set-up: dose 30 mg/kg; in short: as §3
Mus musculus [14] = experiment: Teratogenic effect in SWV mouse assessed as resorptions at 282 mg/kg, ip administered on morning of day 8 of gestation; type: toxicity, organism-based; set-up: dose 282 mg/kg, route intraperitoneal; settings: in vivo; in short: as §2
Mus musculus [15] = experiment: Anticonvulsant activity in CF1 albino mouse assessed as inhibition of subcutaneous pentylenetetrazole-induced seizures at 300 mg/kg, ip after 0.5 hrs; type: functional, organism-based; set-up: dose 300 mg/kg; in short: as §4
Mus musculus [16] = experiment: Anticonvulsant activity in CF1 albino mouse assessed as inhibition of subcutaneous pentylenetetrazole-induced seizures at 100 mg/kg, ip after 4 hrs; type: functional, organism-based; set-up: dose 100 mg/kg; in short: as §4
Mus musculus [17] = experiment: Anticonvulsant activity in CF1 albino mouse assessed as inhibition of subcutaneous pentylenetetrazole-induced seizures at 300 mg/kg, ip after 4 hrs; type: functional, organism-based; set-up: dose 300 mg/kg; in short: as §4
Mus musculus [18] = experiment: Teratogenic effect in SWV mouse assessed as fetuses with neural tube deffects at 141 mg/kg, ip administered on morning of day 8 of gestation; type: toxicity, organism-based; set-up: dose 141 mg/kg, route intraperitoneal; settings: in vivo; in short: as §1
Mus musculus [19] = experiment: Neurotoxicity in CF1 albino mouse assessed as motor impairment at 30 mg/kg, ip after 4 hrs; type: toxicity, organism-based; set-up: dose 30 mg/kg, route intraperitoneal; settings: in vivo
Mus musculus [20] = experiment: Anticonvulsant activity in CF1 albino mouse assessed as inhibition of maximal electroshock-induced seizures at 300 mg/kg, ip after 4 hrs; type: functional, organism-based; set-up: dose 300 mg/kg; in short: as §3
Rattus norvegicus [21] = experiment: Anticonvulsant activity in Sprague-Dawley rat assessed as inhibition of maximal electroshock-induced seizures at 30 mg/kg, po after 4 hrs
Mus musculus [22] = experiment: Neurotoxicity in CF1 albino mouse assessed as motor impairment at 100 mg/kg, ip after 4 hrs; type: toxicity, organism-based; set-up: dose 100 mg/kg, route intraperitoneal; settings: in vivo
Mus musculus [23] = experiment: Anticonvulsant activity in CF1 albino mouse assessed as inhibition of maximal electroshock-induced seizures at 30 mg/kg, ip after 4 hrs; type: functional, organism-based; set-up: dose 30 mg/kg; in short: as §3
Rattus norvegicus [24] = experiment: Anticonvulsant activity in Sprague-Dawley rat assessed as inhibition of maximal electroshock-induced seizures at 30 mg/kg, po after 15 mins
Mus musculus [25] = experiment: Teratogenic effect in SWV mouse assessed as resorptions at 462 mg/kg, ip administered on morning of day 8 of gestation; type: toxicity, organism-based; set-up: dose 462 mg/kg, route intraperitoneal; settings: in vivo; in short: as §2
Rattus norvegicus [26] = experiment: Anticonvulsant activity in Sprague-Dawley rat assessed as inhibition of maximal electroshock-induced seizures at 30 mg/kg, po after 1 hr
Rattus norvegicus [27] = experiment: Neurotoxicity in Sprague-Dawley rat assessed as motor impairment at 30 mg/kg, po after 0.25 to 4 hrs; settings: in vivo
Rattus norvegicus [28] = experiment: Anticonvulsant activity in Sprague-Dawley rat assessed as inhibition of maximal electroshock-induced seizures at 30 mg/kg, po after 2 hrs
Mus musculus [29] = experiment: Teratogenic effect in SWV mouse assessed as fetuses with neural tube deffects at 462 mg/kg, ip administered on morning of day 8 of gestation; type: toxicity, organism-based; set-up: dose 462 mg/kg, route intraperitoneal; settings: in vivo; in short: as §1
Mus musculus [30] = experiment: Anticonvulsant activity in CF1 albino mouse assessed as inhibition of maximal electroshock-induced seizures at 100 mg/kg, ip after 0.5 hrs; type: functional, organism-based; set-up: dose 100 mg/kg; in short: as §3
Mus musculus [31] = experiment: Teratogenic effect in SWV mouse assessed as live fetuses at 279 mg/kg, ip administered on morning of day 8 of gestation; type: toxicity, organism-based; set-up: dose 279 mg/kg, route intraperitoneal; settings: in vivo; in short: as §1
Mus musculus [32] = experiment: Teratogenic effect in SWV mouse assessed as live fetuses at 462 mg/kg, ip administered on morning of day 8 of gestation; type: toxicity, organism-based; set-up: dose 462 mg/kg, route intraperitoneal; settings: in vivo; in short: as §2
Mus musculus [33] = experiment: Teratogenic effect in SWV mouse assessed as fetuses with neural tube deffects at 279 mg/kg, ip administered on morning of day 8 of gestation; type: toxicity, organism-based; set-up: dose 279 mg/kg, route intraperitoneal; settings: in vivo; in short: as §1
Mus musculus [34] = experiment: Teratogenic effect in SWV mouse assessed as resorptions at 279 mg/kg, ip administered on morning of day 8 of gestation; type: toxicity, organism-based; set-up: dose 279 mg/kg, route intraperitoneal; settings: in vivo; in short: as §2
Rattus norvegicus [35] = species: Rattus norvegicus; experiment: Protective index, ratio of TD50 for rat to ED50 for maximal electroshock-induced rat seizure model
Mus musculus [36] = experiment: Anticonvulsant activity in CF1 albino mouse assessed as inhibition of maximal electroshock-induced seizures at 100 mg/kg, ip after 4 hrs; type: functional, organism-based; set-up: dose 100 mg/kg; in short: as §3

Row | Compound | Activity (Mus musculus [1]) | Activity (Mus musculus [3]) [%] | Activity (Mus musculus [4]) | ED50 (Rattus norvegicus [6]) [mg/kg] | Activity (Mus musculus [7]) | Activity (Mus musculus [8]) [%] | Activity (Mus musculus [9]) | Activity (Mus musculus [12]) | Activity (Mus musculus [13]) | Activity (Mus musculus [15]) | Activity (Mus musculus [16]) | Activity (Mus musculus [17]) | Activity (Mus musculus [19]) | Activity (Mus musculus [20]) | Activity (Rattus norvegicus [21]) | Activity (Mus musculus [22]) | Activity (Mus musculus [23]) | also measured
1 | CC(C)(C)C(=O)Nc1ccc(S(N)(=O)=O)cc1 | Non-toxic | 7.5 | Active | 42.2 | inactive | 93.3 | inactive | inactive | inactive | inactive | inactive | inactive | Non-toxic | Active | Active | Non-toxic | inactive | Activity (Mus musculus [2]): 91.1%; Activity (Rattus norvegicus [5]): inactive; Activity (Mus musculus [10]): 2.7%; Activity (Mus musculus [11]): Non-toxic; Activity (Mus musculus [14]): 8.9%; Activity (Mus musculus [18]): 3.7%; Activity (Rattus norvegicus [24]): inactive
2 | CCC(C)C(=O)Nc1ccc(S(N)(=O)=O)cc1 (stereo not drawn) | Non-toxic | 8.2 | Active | 7.6 | inactive | 91.8 | inactive | inactive | Active | inactive | inactive | inactive | Non-toxic | Active | Active | Non-toxic | Active | Activity (Mus musculus [25]): 49.1%; Activity (Rattus norvegicus [26]): Active; Activity (Rattus norvegicus [27]): Non-toxic; Activity (Rattus norvegicus [28]): Active; Activity (Mus musculus [29]): 25.4%; Activity (Mus musculus [30]): Active; Activity (Mus musculus [31]): 91.2%; Activity (Mus musculus [32]): 50.9%; Activity (Mus musculus [33]): 4.4%; Activity (Mus musculus [34]): 8.8%; Ratio TD50/ED50 (Rattus norvegicus [35]): >65.7; Activity (Mus musculus [36]): Active
